According to ChEMBL document CHEMBL1671818, “Screening multicomponent reactions for X-linked inhibitor of apoptosis-baculoviral inhibitor of apoptosis protein repeats domain binder” (J Med Chem, 2011):

Legend:
[1] = target: T1, E3 ubiquitin-protein ligase XIAP (Homo sapiens, UniProt P98170); assay: Inhibition of XIAP by FRET assay
Procedure, shortened: (§1)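 TR-FRET displacement. BIR3 protein (10 nM) and biotin-lc-GGIPVA SMAC peptide (10 nM) mixed with compound in DMSO, 1 h at 4 °C. Eu-antibody conjugate (5 nM) and APC-streptavidin (2 nM) then added, incubated overnight at 4 °C. Excitation 340 nm, emission 665 nm. Screen at 100, 10, 1 and 0.1 μM; actives run as 6–7-point dilutions in duplicate.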

RPMI-8226 = assay: Cytotoxicity against human RPMI8226 cells assessed as cell viability; type: functional, cell-based
MDA-MB-231 = assay: Cytotoxicity against human ER-negative MDA-MB-231 cells assessed as cell viability after 72 hrs; type: functional, cell-based; details: MDA-MB-231, 72 h
Procedure, shortened: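 MDA-MB-231 (ER-negative) kept in DMEM + 10% FBS at 37 °C, 5% CO2. Seeded at 5000 cells/well and left overnight, then exposed for 72 h to a range of compound concentrations in serum-free DMEM (final DMSO 0.1%). Viability read by ATPlite one-step luminescence, four replicates. IC50 obtained by curve fitting.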

[2] = target: T1, E3 ubiquitin-protein ligase XIAP; assay: Inhibition of XIAP by FP assay
[3] = target: T1, E3 ubiquitin-protein ligase XIAP; assay: Inhibition of XIAP-Bir3 domain at 100 uM by TR-FRET assay; procedure, shortened: as §1
[4] = target: T1, E3 ubiquitin-protein ligase XIAP; assay: Inhibition of XIAP-Bir3 domain at 10 uM by TR-FRET assay; procedure, shortened: as §1
Jurkat = assay: Cytotoxicity against human Jurkat cells assessed as cell viability; type: functional, cell-based
[5] = target: T1, E3 ubiquitin-protein ligase XIAP; assay: Inhibition of XIAP-Bir3 domain by calorimetric titration assay
Procedure, shortened: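 ITC at 25 °C. Purified XIAP BIR3 (100 μM) in the cell, compound (1 mM) in the syringe, both in degassed PBS pH 7.4. Blank-subtracted, normalized heats fitted to a single-site model; Kd taken as 1/Ka.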

[6] = target: T1, E3 ubiquitin-protein ligase XIAP; assay: Inhibition of XIAP-Bir3 domain by NMR titration
Procedure, shortened: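 NMR Kd. 1H chemical-shift changes of resolved BIR3 resonances (BIR3 at 100 μM) followed across ligand concentrations, at least six points. Kd from a nonlinear least-squares fit of fractional bound population versus total ligand, single-site model. 2D [15N,1H]HSQC acquired at 300 K.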

T1 sequence (P98170 whole entry): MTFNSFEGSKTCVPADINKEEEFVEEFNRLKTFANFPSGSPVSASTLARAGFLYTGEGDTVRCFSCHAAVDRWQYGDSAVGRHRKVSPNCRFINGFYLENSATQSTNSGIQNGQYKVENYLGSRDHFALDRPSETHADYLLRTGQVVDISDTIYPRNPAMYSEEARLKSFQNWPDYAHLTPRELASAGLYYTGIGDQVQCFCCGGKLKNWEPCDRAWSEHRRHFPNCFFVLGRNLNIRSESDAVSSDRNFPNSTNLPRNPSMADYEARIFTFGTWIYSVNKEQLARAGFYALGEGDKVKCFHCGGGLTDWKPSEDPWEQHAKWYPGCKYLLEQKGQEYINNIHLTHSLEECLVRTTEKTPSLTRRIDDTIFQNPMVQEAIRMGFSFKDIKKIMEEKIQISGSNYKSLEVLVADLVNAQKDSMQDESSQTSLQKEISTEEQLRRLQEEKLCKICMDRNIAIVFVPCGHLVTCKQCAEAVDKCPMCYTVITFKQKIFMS

| inhibition [3] | inhibition [4] | Compound | IC50 (MDA-MB-231) | further results |
| --- | --- | --- | --- | --- |
|  |  | CN[C@@H](C)C(=O)N[C@H](C(=O)N1CC[C@H]2CN(CCc3ccccc3)CC[C@H]21)C1CCCCC1 |  | IC50 [1]: 280 nM; IC50 (RPMI-8226): 30 µM |
|  |  | CC(C)[C@H](NC(=O)[C@H](C)N)C(=O)N1C(C(=O)NC(c2ccccc2)c2ccccc2)CSC1(C)C (stereo in doubt; 9) [listing 1 of 2 here] | > 50 µM |  |
|  |  | CN[C@@H](C)C(=O)NC1CCC[C@H]2[C@@H](Cc3ccccc3)C[C@@H](C(=O)N[C@@H]3CCCc4ccccc43)N2C1=O (stereo partly specified) | 0.026 µM | Kd [2]: 31 nM |
| 83.6% | 16.7% | CC(C)[C@H](NC(=O)[C@H](C)N)C(=O)N1C(C(=O)NC(c2ccccc2)c2ccccc2)CSC1(C)C (stereo in doubt) |  |  |
| 97.2% | 58% | CC(C)C(NC(=O)[C@H](C)N)c1nc(C(=O)NCc2ccccc2)c(-c2ccccc2)s1 (stereo partly specified) | > 50 µM |  |
|  |  | CN[C@@H](C)C(=O)NC1CCC[C@H]2SC[C@@H](C(=O)Nc3cc(C)nn3-c3ccccc3)N2C1=O (stereo partly specified) | 2 µM |  |
|  |  | COc1ccc(CCN2CCC[C@H]2CN(C(=O)Nc2ccccc2)[C@@H](CNC(=O)Nc2ccccc2)CC2CCCCC2)cc1 |  | IC50 (Jurkat): 5 µM |
| 23.4% | 19.9% | CC(C)C(NC(=O)[C@H](C)N)c1nc(C(=O)NCc2ccccc2)cs1 (stereo partly specified) | > 50 µM |  |
| 83.2% | 15.8% | CC(C)[C@H](NC(=O)[C@H](C)N)C(=O)N1C(C(=O)NC(c2ccccc2)c2ccccc2)CSC1(C)C (stereo in doubt; 9) [listing 2 of 2 here] |  |  |
| 96.9% | 77.2% | CCN1CCN(C(=O)[C@@H](NC(=O)[C@H](C)N)C(C)C)C(C(=O)NC(c2ccccc2)c2ccccc2)C1 (stereo partly specified) | > 50 µM | Kd [5]: 21.6 µM; Kd [6]: 27.7 µM |
| 97.1% | 67.4% | CC(C)[C@H](NC(=O)[C@H](C)N)C(=O)N1C(C(=O)NC(c2ccccc2)c2ccccc2)CSC1(C)C (single isomer, unassigned; diastereomer A) |  |  |
|  |  | CC(C)[C@H](NC(=O)[C@H](C)N)C(=O)N1CCN(Cc2ccccc2)CC1C(=O)NC(c1ccccc1)c1ccccc1 (stereo partly specified) | 31 µM |  |
| 20.7% | 15% | CC(C)[C@H](NC(=O)[C@H](C)N)C(O)c1nnnn1CCc1ccccc1 (stereo partly specified) | > 50 µM |  |
| 82.5% | 15.6% | CC(C)[C@H](NC(=O)[C@H](C)N)C(=O)N1CCCN(C2CCCCC2)CC1C(=O)NC(c1ccccc1)c1ccccc1 (stereo partly specified) | > 50 µM |  |
